12 compounds from ChEMBL document CHEMBL1143613, “Neurosteroid analogues. 10. The effect of methyl group substitution at the C-6 and C-7 positions on the GABA modulatory and anesthetic actions of (3alpha,5alpha)- and (3alpha,5beta)-3-hydroxypregnan-20-one” (J Med Chem, 2005) can be followed below.

Experiment [1] has as its target GABA-A receptor; anion channel. As to the kind of experiment: Displacement of [35S]TBPS from picrotoxin site of GABA-A receptor of rat brain membranes. The experiment is classed as cell membranes, Membrane. A general note: In a radioligand displacement assay an active substance lowers the binding of a labelled ligand.
A short description of experiment [2]: Dose required for measuring the loss of righting reflex (LRR) in Xenopus laevis tadpoles. Type of experiment: functional. The procedure, abridged: (§1)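 Xenopus laevis tadpoles scored for loss of swimming (LSR) or righting (LRR) response. 10 animals were used at each of five or more concentrations. Error given as standard error of the mean.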
Experiment [3] addresses T1, GABA-A receptor; alpha-1/beta-2/gamma-2 (Rattus norvegicus) (UniProt P18508+P62813+P63138). As to the kind of experiment: Ratio of currents mediated by rat Alpha-1-beta-2-gamma-2L GABA-A receptor expressed in Xenopus oocytes at 0.1 uM in presence of 2 uM GABA. The experiment is classed as cell-based. The settings on record: Oocyte. The procedure, abridged:
(§2)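 Rat α1β2γ2L GABAA receptors expressed in Xenopus oocytes. Test compound at 0.1, 1 or 10 µM was co-applied with 2 µM GABA, the control GABA concentration. The value is the ratio of current with compound to current without it. At least four oocytes per concentration, with standard error of the mean.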

Experiment [4] has as its target T1, GABA-A receptor; alpha-1/beta-2/gamma-2 (Rattus norvegicus). The experiment is described as follows: Ratio of currents mediated by rat Alpha-1-beta-2-gamma-2L GABA-A receptor expressed in Xenopus oocytes at 10 uM in the absence of GABA. Type of experiment: cell-based. The settings on record: Oocyte. The essentials: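 Direct gating on rat α1β2γ2L GABAA receptors in Xenopus oocytes. Compound at 10 µM was applied with no GABA. The value is the compound-only current divided by the current from 2 µM GABA alone. At least four oocytes, with standard error of the mean.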

The target is the same in experiment [5]. As to the kind of experiment: Ratio of currents mediated by rat Alpha-1-beta-2-gamma-2L GABA-A receptor expressed in Xenopus oocytes at 10 uM in presence of 2 uM GABA. Type of experiment: cell-based. The settings on record: Oocyte. The essentials:
as §2

The nature of experiment [6]: Dose required for measuring loss of swimming reflex (LSR) in Xenopus laevis tadpoles. Type of experiment: functional. The procedure, abridged:
as §1

The target in experiment [7] is T1, GABA-A receptor; alpha-1/beta-2/gamma-2 (Rattus norvegicus). As to the kind of experiment: Ratio of currents mediated by rat Alpha-1-beta-2-gamma-2L GABA-A receptor expressed in Xenopus oocytes at 1.0 uM in presence of 2 uM GABA. The following applies: Oocyte. Type of experiment: cell-based. The essentials: as §2

Turning to `CC(=O)[C@H]1CC[C@H]2[C@@H]3C[C@H](C)[C@H]4C[C@H](O)CC[C@]4(C)[C@H]3CC[C@]12C`, the IC50 in experiment [1] turned out to be 2.94 µM. For the same compound, the ED50 was 1.4 µM in experiment [2] and 8.9 µM in experiment [6]. Besides, the Ratio in experiment [3] amounted to 1.01; in experiment [4], 0.06; in experiment [5], 3.24; in experiment [7] it was 1.17.
On to `CC(=O)[C@H]1CC[C@H]2[C@@H]3CC[C@@H]4C[C@H](O)CC[C@]4(C)[C@H]3CC[C@]12C`, for which the ED50 in experiment [2] was determined as 0.06 µM; in experiment [6], 0.3 µM. In addition, the Ratio in experiment [3] is 1.2; in experiment [4], 0.06; in experiment [5] it was 9.77; in experiment [7] it was 2.82.
The compound `CC(=O)[C@H]1CC[C@H]2[C@@H]3C[C@H](C)[C@@H]4C[C@H](O)CC[C@]4(C)[C@H]3CC[C@]12C` had an IC50 in experiment [1] of 3.08 µM. The figures for the ED50 in experiment [2] and in experiment [6] were 2.66 µM and 5.5 µM, respectively. The Ratio turned out to be 0.96 in experiment [3], 0.15 in experiment [4], 2.51 in experiment [5] and 1.02 in experiment [7].
As to `CC(=O)[C@H]1CC[C@H]2[C@@H]3[C@@H](C)C[C@@H]4C[C@H](O)CC[C@]4(C)[C@H]3CC[C@]12C`, the 50% inhibitory concentration (IC50) in experiment [1] turned out to be 1.24 µM. The figures for the ED50 in experiment [2] and in experiment [6] were 1.36 µM and 5.5 µM, respectively.
In the same order, the values of `CC(=O)[C@H]1CC[C@H]2[C@@H]3[C@@H](C)C[C@H]4C[C@H](O)CC[C@]4(C)[C@H]3CC[C@]12C` are 1.24 µM, 1.34 µM and 5.5 µM.
The compound `CC(=O)[C@H]1CC[C@H]2[C@@H]3C[C@@H](C)[C@H]4C[C@H](O)CC[C@]4(C)[C@H]3CC[C@]12C` came in with a half-maximal inhibitory concentration (IC50) in experiment [1] of 0.0057 µM. Also, the ED50 in experiment [2] was found to be 0.51 µM; in experiment [6] it was 1.05 µM. The Ratio in experiment [3] came out at 2.5; in experiment [4] it was 0.59; in experiment [5], 10; in experiment [7], 7.7.
In turn, `CC(=O)[C@H]1CC[C@H]2[C@@H]3[C@H](C)C[C@H]4C[C@H](O)CC[C@]4(C)[C@H]3CC[C@]12C` registered an IC50 in experiment [1] of 5.99 µM. Also, the ED50 in experiment [2] came out at 2.68 µM; in experiment [6], 5.5 µM.
As for `CC(=O)[C@H]1CC[C@H]2[C@@H]3C[C@@H](C)[C@@H]4C[C@H](O)CC[C@]4(C)[C@H]3CC[C@]12C`, in experiment [1], the IC50 worked out at 0.045 µM. In addition, the ED50 in experiment [2] was found to be 0.4 µM; in experiment [6], 0.55 µM. Further, the Ratio in experiment [3] was 1.48; in experiment [4] it was 0.62; in experiment [5], 22.5; in experiment [7], 4.36.
`CC(=O)[C@H]1CC[C@H]2[C@@H]3[C@H](C)C[C@@H]4C[C@@H](O)CC[C@]4(C)[C@H]3CC[C@]12C` displayed an IC50 in experiment [1] of 10.8 µM. The ED50 in experiment [2] amounted to 1.25 µM; in experiment [6], 10 µM.
As to `CC(=O)[C@H]1CC[C@H]2[C@@H]3[C@H](C)C[C@H]4C[C@@H](O)CC[C@]4(C)[C@H]3CC[C@]12C`, the values for the ED50 in experiment [2] and in experiment [6] were 1.63 µM and 5.5 µM, respectively.
Regarding `CC(=O)[C@H]1CC[C@H]2[C@@H]3CC[C@H]4C[C@H](O)CC[C@]4(C)[C@H]3CC[C@]12C`, the ED50 in experiment [2] came to 0.42 µM; in experiment [6], 5.5 µM. Also, the Ratio in experiment [3] was 1.26; in experiment [4], 0.37; in experiment [5], 9.65; in experiment [7], 3.89.
On to `CC(=O)[C@H]1CC[C@H]2[C@@H]3[C@H](C)C[C@@H]4C[C@H](O)CC[C@]4(C)[C@H]3CC[C@]12C`, for which the IC50 in experiment [1] was 1.04 µM. Moreover, the ED50 in experiment [2] was determined as 1.67 µM; in experiment [6], 5.5 µM.

As a reminder, the IC50 is the midpoint of a concentration-inhibition curve. Low readings indicate inhibition by little substance, high ones a need for much substance.
